core dimer inh – blocks dimerization of HCV core protein. TR-FRET GST/Flag-core106 dimerization, 1536-well. inhibition, % at 5 µM. 300,000 tested, 0.33% active;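 active means inhibition above the mean of all tested compounds plus 3 SD, set per screening campaign, cut at about 45% in these data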
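System – GST-tagged and Flag-tagged HCV core protein residues 1-106 · Repeats – one well for each compound · Technique – TR-FRET 671 and 617 nm emission · Doses – one concentration, 5 µM, in 0.5% DMSO · Times – 4 h, 22.5 °C incubation · Also added – Eu donor and XL665 acceptor anti-tag antibodies · Measure – percent inhibition of core106 dimerization signal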
rCAG RNA binder – binds r(CAG) RNA repeats; r(CAG) RNA repeat, TO-PRO-1 dye displacement fluorescence; 370,000 tested, 1.3% active; inhibition, % at 3 µM; AID 651821;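 active means inhibition above the plate cutoff, the mean of all test compounds on that plate plus 3 SD, cut at about 35% in these data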;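 further: 0% = DMSO alone and 100% = 100 µM mitoxantrone as full dye displacement; higher means more dye released from RNA so lower well fluorescence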
HCV NS3 hel inh – inhibitors of Hepatitis C virus NS3 helicase | NS3 helicase DNA unwinding, Cy5 molecular beacon fluorescence | inhibition, % at 10.9 µM | 290,000 tested, 0.56% active | AID 1800;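 active means inhibition above the mean of all tested compounds plus 3 SD, set per campaign, cut at about 35% in these data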;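 further: 0% = DMSO wells and 100% = thioflavine S control wells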
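Test system: hepatitis C virus NS3 helicase domain fragment enzyme. Also added: annealed dual-labelled DNA beacon duplex, ATP-started. Timing: 60 min unwinding reaction at 25 °C after ATP addition. Technique: Cy5 fluorescence. Measure: % inhibition of unwinding.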
TAAR1 ag – human TAAR1 agonism; CHO RD-HGA16 TAAR1, Fluo-8 calcium fluorescence; vehicle wells 0%, saturating PEA agonist 100%; activation, % at 3 µM; AID 624467; 360,000 tested, 0.99% active; Q96RJ0;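 active means activation above the mean activation of all test compounds in the run plus 3 SD, cut at about 38% in these data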
Target sequence (Q96RJ0 whole entry, looked up): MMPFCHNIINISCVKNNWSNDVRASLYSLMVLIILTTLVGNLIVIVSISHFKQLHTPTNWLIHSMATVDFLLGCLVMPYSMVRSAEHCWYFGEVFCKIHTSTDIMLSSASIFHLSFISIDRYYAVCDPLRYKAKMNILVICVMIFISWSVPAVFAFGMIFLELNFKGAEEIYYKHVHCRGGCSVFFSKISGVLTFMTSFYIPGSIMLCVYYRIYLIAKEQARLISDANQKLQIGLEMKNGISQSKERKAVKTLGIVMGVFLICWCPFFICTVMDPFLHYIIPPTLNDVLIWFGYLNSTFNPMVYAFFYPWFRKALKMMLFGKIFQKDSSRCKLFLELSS
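System: CHO RD-HGA16 cells carrying human TAAR1 plus Gα16; Incubation: 17-24 h seeding, 75 min 37 °C dye, 30 min RT; Measured by: Fluo-8 fluorescence, 5 s baseline then 140 s kinetic read; Control set: DMSO and PEA EC100; Replication: single well for each compound.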
TAAR1 antag – human TAAR1 antagonism. inhibition, % at 3 µM. Q96RJ0. 360,000 tested, 1.5% active. CHO RD-HGA16 TAAR1, Fluo-8 calcium fluorescence, antagonist;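 active means inhibition above a per-plate cutoff, the mean inhibition of test compounds on that plate plus 3 SD, cut at about 49% in these data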;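 further: 0% = DMSO plus EC80 beta-PEA response and 100% = DMSO alone without agonist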
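Assay system: CHO-derived RD-HGA16 cells stably expressing human TAAR1 plus Gα16. Timing: 140 s kinetic read after compound, 140 s after agonist. Technique: kinetic Fluo-8 calcium fluorescence measurement. Measure: % inhibition of agonist calcium response.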
TAAR1 ag conf – confirmation of human TAAR1 agonists; activation, % at 3 µM; 2,400 tested, 82% active; CHO RD-HGA16 TAAR1, Fluo-8 calcium fluorescence; scaled: DMSO 0%, maximal phenethylamine 100%; AID 651783; shares compounds with TAAR1 ag;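 active means activation above a cutoff set at the run's mean compound activation plus 3 SD, cut at about 39% in these data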
Ga16 nonsel ag – nonselective agonist in parental cells, TAAR1 agonist counter-screen | shares compounds with TAAR1 ag | AID 651787 | 2,400 tested, 50% active | activation, % at 3 µM | CHO-Ga16 parental, Fluo-8 calcium fluorescence; normalized to maximal ATP response, DMSO zero;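 active means activation above the run cutoff, the mean activation over all tested wells plus 3 SD, cut at about 12% in these data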;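 further: 0% = DMSO wells and 100% = maximal ATP response on the peak over basal ratio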
TAAR1 desensitize – counter-screen for human TAAR1 agonists: agonists that desensitize TAAR1. shares compounds with TAAR1 ag. CHO RD-HGA16 hTAAR1, Fluo-8 calcium, beta-PEA response inhibition. 2,400 tested, 46% active. AID 651951. inhibition, % at 3 µM;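 active means inhibition above the run cutoff, the mean inhibition of all test compounds plus 3 SD, cut at about 49% in these data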;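 further: beta-PEA stimulus applied at its EC80; loss of beta-PEA calcium signal after compound pretreatment read as receptor desensitization; 0% = DMSO with beta-PEA at EC80 and 100% = DMSO alone without agonist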
Ga16 antag count – nonselective Ga16 antagonist in TAAR1 agonist counter-screen. AID 651952. inhibition, % at 3 µM. shares compounds with TAAR1 ag. 2,400 tested, 39% active. CHO-Ga16 ATP-induced calcium, Fluo-8 fluorescence;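 active means inhibition above the plate's mean compound inhibition plus 3 SD, computed per plate, cut at about 22% in these data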;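 further: 0% = EC80 ATP with DMSO and 100% = DMSO wells without ATP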
The depositor's hits bear a star; x = no result shown. A selection: hits, their analogues and other compounds. The true share with any hit is near 3.7%.

SMILES	core dimer inh	rCAG RNA binder	HCV NS3 hel inh	TAAR1 ag	TAAR1 antag	TAAR1 ag conf	Ga16 nonsel ag	TAAR1 desensitize	Ga16 antag count
COc1ncc(-c2cc(C(C)=O)c3n(c2=O)CCC3)c(OC)n1	x	2	x	x	x	x	x	x	x
COc1ccc(C=NCC2COc3ccccc3O2)cc1OC (stereo not drawn)	-4	2	9	67*	14	77*	1	76*	6
Cc1ccc(S(=O)(=O)NC2=NCN(Cc3ccccc3)CN2)cc1	-8	-1	17	2	-2	x	x	x	x
O=C(Nc1ccc(N2CCOCC2)cc1)c1cc(-c2ccncc2)nc2ccccc12	3	6	-8	11	22	x	x	x	x
Cc1ccccc1NC(=O)C(=O)NCC1CCCN1S(=O)(=O)c1cccs1 (stereo not drawn)	1	0	x	1	-8	x	x	x	x
CC(=O)c1ccc2c3c(cccc13)C(=O)N(CCc1ccccc1)C2=O	17	10	10	x	x	x	2	x	9
CCc1ccc(C(=O)NCc2ccc(Cl)cc2)cc1	-2	-4	3	65*	33	2	21*	8	15
COC(=O)c1cc2n3ccccc3c(C)c(-c3ccccc3)c-2c1C(=O)OC	24	7	0	8	6	x	x	x	x
O=C1c2cccc3c(N4CCCCC4)ccc(c23)C(=O)N1c1ccccc1O	2	-33	3	130*	65*	24	33*	36	50*
COC(=O)C1CCCN(C(=O)C2CCN(S(=O)(=O)c3ccc([N+](=O)[O-])cc3)CC2)C1 (stereo not drawn)	x	3	x	x	x	x	x	x	x
O=C(C(=O)N1CCc2ccccc2C1)c1cn(CC(=O)N2CCOCC2)c2ccccc12	-4	2	-9	75*	-6	39*	5	-1	8
CCCOc1ccc2oc(=O)c3c(c2c1)CCCN3C(=O)CN1CCc2ccccc2C1	16	-6	-7	73*	3	54*	-1	13	11
Nc1nc(Nc2cccc(F)c2)nc2ccccc12	-3	4	-19	98*	82*	91*	5	94*	6
CCc1ccccc1NC(=O)Nc1ccc2c(c1)OCO2	6	3	-8	64*	43	2	5	3	9
CCOc1ccc(NS(=O)(=O)c2ccc(C(=O)N3CCCCC3)cc2)cc1	-10	-2	-5	67*	42	66*	45*	39	35*
Cc1oc(-c2ccccc2)nc1CS(=O)CC(=O)N1CCc2ccccc2C1 (stereo not drawn)	0	-2	3	56*	-15	91*	0	44	2
O=C(CN1CCN(c2ccccc2)CC1)Nc1ccccc1C(=O)NCCc1ccccc1	x	1	x	76*	88*	82*	7	75*	32*
CN1CCN(C2=Cc3ccccc3Sc3cc(F)c(Cl)cc32)CC1	-2	-7	-69	46*	2	38*	16*	19	24*
O=C(CNCCc1ccccc1)Nc1ccc(C(=O)N2CCCCC2)cc1	-19	-3	-4	46*	-1	69*	2	12	9
C=CCN1C(=O)[C@@H](CC(=O)N2CCN(C(=O)OCC)CC2)[C@]2(C(=O)OC)CCCCC=C12	x	3	x	x	x	x	x	x	x
CCOc1ccccc1C(=O)Nc1ccc2nc(C)[nH]c(=O)c2c1	x	3	x	x	x	x	x	x	x
COC(=O)c1cc(C2(c3c[nH]c4ccccc34)CCN(C(=O)OC(C)(C)C)CC2)n2ccccc12	x	11	x	x	x	x	x	x	x
O=C(NCCc1ccccc1)c1nc2nc(-c3cccs3)cc(C(F)(F)F)n2n1	-1	-3	-9	84*	84*	91*	4	90*	18
Cc1csc(NC(=O)CCCC(=O)O)c1-c1nc2ccccc2s1	3	2	1	1	-42	x	x	x	x
CCCCn1c(Nc2ccccc2)nc2ccccc21	-1	-4	-7	45*	6	3	0	5	7
COc1ccc(-c2ccc3c(n2)CCCN3S(=O)(=O)c2c(C)noc2C)cc1	x	5	x	0	-7	x	x	x	x
Oc1cc2c(c(Cl)c1O)CCNCC2c1ccccc1 (stereo not drawn)	0	3	x	44*	-10	73*	3	57*	10
COC(=O)[C@@]12CCCCC3=C1N(CCC3)C(=O)[C@H]2CC(=O)NCCc1ccccc1OC	x	0	x	x	x	x	x	x	x
CC(COc1cccc(OC(F)(F)F)c1)CN1CCC(C(O)(c2ccccc2)c2ccccc2)CC1 (stereo not drawn)	x	0	x	x	x	x	x	x	x

Screening data: PubChem BioAssay, The Scripps Research Institute Molecular Screening Center
